Calls of active or inactive are those of the source.
What was measured:
[1] = tested on: Rattus norvegicus; test: Drug excretion in rat urine assessed as hydroxymethylpyrine formation at 100 mg/kg, po measured after 24 hrs by HPLC analysis; assay type: ADME, organism-based; design: dose 100 mg/kg, route oral; details: in vivo
Outline: (§1)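 Single oral dose of 100 mg/kg to rats, with urine collected for 24 h. 1 mL urine was incubated with β-glucuronidase/sulphatase and Na2S2O5 in 0.1 M acetate, pH 4.5, at 37 °C for 24 h. Phenacetin internal standard added, then chloroform/methanol 9:1 extraction. Analyzed by C18 HPLC (acetate pH 6.6/acetonitrile 85:15, 254 nm) against authentic standards. Mean ± SEM, n=4.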

[2] = tested on: Liver microsomes; test: Metabolic stability in rat liver microsomes assessed as norantipyrine formation per mg of protein after 20 mins by HPLC analysis; assay type: ADME, Microsome
Outline: (§2)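 Rat liver microsomes prepared by 9000g then 105000g centrifugation in 1.15% KCl, protein by Lowry. Incubation: 2 μmol substrate, 10 μmol NADPH, Na2S2O5 and microsomes (2-2.5 mg protein) in 2 mL 0.1 M K/Na phosphate, pH 7.4, 37 °C, 20 min. Stopped with TCA. Metabolites measured by C18 HPLC at 254 nm against authentic standards.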

[3] = species on record: Cavia porcellus; test: Antigenicity in guinea pig assessed as erythema in abdomen id measured after 24 hrs by skin reaction assay; details: in vivo, other
[4] = tested on: Rattus norvegicus; test: Antinociceptive activity in rat assessed as suppression of carrageenan-induced nociception in right hind paw at 100 mg/kg, po measured after 1 hr; assay type: functional, organism-based; design: dose 100 mg/kg
Outline: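 Randall–Selitto paw pressure test in rats. Hyperalgesia induced by intraplantar injection of 0.1 mL carrageenin (10 mg/mL) into the right hindpaw, with oral dosing immediately afterward. Pressure rose at 16 g/s to squeak or struggle, cutoff 250 g. Baseline was the mean of the last four stable of 6-8 readings. Results given as % of baseline threshold, mean ± SEM, n=4.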

[5] = tested on: Rattus norvegicus; test: Drug excretion in rat urine assessed as norantipyrine formation at 100 mg/kg, po measured after 24 hrs by HPLC analysis; assay type: ADME, organism-based; design: dose 100 mg/kg, route oral; details: in vivo; outline: as §1
[6] = species on record: Rattus norvegicus; test: Antipyretic activity against IL-1beta-induced hyperthermia in rat assessed as change in rectal temperature measured after 2 hrs; assay type: functional, organism-based
Outline: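 Rats fitted with a guide cannula into the lateral ventricle. Fever induced by icv IL-1β (200 units/rat) in PBS pH 7.5. Compound given orally immediately after IL-1β at 10-100 mg/kg. Rectal temperature read by thermoelectric probe at 7 cm depth, after 3 days of adaptation, at 2 h intervals. ΔT_rec = T − T₀. Mean ± SEM, four rats.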

[7] = tested on: Rattus norvegicus; test: Drug excretion in rat urine assessed as norantipyrine formation at 100 mg/kg, po measured after 24 hrs by HPLC analysis; details: in vivo, BLD = below limit of detection
[8] = tested on: Rattus norvegicus; test: Antipyretic activity against IL-1beta-induced hyperthermia in rat assessed as change in rectal temperature at 50 mg/kg, po measured after 2 hrs
[9] = tested on: Liver microsomes; test: Metabolic stability in rat liver microsomes assessed as hydroxyantipyrine formation per mg of protein after 20 mins by HPLC analysis; assay type: ADME, Microsome; outline: as §2
[10] = tested on: Rattus norvegicus; test: Drug excretion in rat urine assessed as hydroxyantipyrine formation at 100 mg/kg, po measured after 24 hrs by HPLC analysis; assay type: ADME, organism-based; design: dose 100 mg/kg, route oral; details: in vivo; outline: as §1
[11] = Drug excretion in rat urine at 100 mg/kg, po measured after 24 hrs by HPLC analysis; assay type: ADME, organism-based; design: dose 100 mg/kg, route oral; details: read-out: Activity; outline: as §1
[12] = tested on: Liver microsomes; test: Metabolic stability in rat liver microsomes assessed as increase in […] products after 20 mins by HPLC analysis; assay type: ADME, Microsome; outline: as §2
[13] = tested on: Liver microsomes; test: Metabolic stability in rat liver microsomes assessed as hydroxymethylpyrine formation per mg of protein after 20 mins by HPLC analysis; assay type: ADME, Microsome; outline: as §2
[14] = tested on: Rattus norvegicus; test: Antipyretic activity against IL-1beta-induced hyperthermia in rat assessed as change in rectal temperature at 100 mg/kg, po measured after 2 hrs
[15] = tested on: Rattus norvegicus; test: Antinociceptive activity in rat assessed as suppression of carrageenan-induced nociception in right hind paw at 2 mg/kg, po measured after 1 hr; assay type: functional, organism-based; design: dose 2 mg/kg
Outline: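 Rat Randall-Selitto paw pressure test. Hyperalgesia induced by intraplantar injection of 0.1 mL carrageenin (10 mg/mL) into the right hindpaw. Drug given orally immediately after. Pressure applied at 16 g/s with a 250 g cutoff; threshold taken at squeaking/struggling. Baseline is the mean of the last four stable readings. Expressed as % of control threshold; mean ± SEM, n=4 rats.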

Compound: Cc1cc(=O)n(-c2ccccc2)n1-c1ccccc1
- Activity ([1]; BLD = below limit of detection): BLD
- Activity [2]: < 0.1 nmol
- Activity [3]: Non-toxic
- Activity [4]: Active
- Activity ([5]; BLD = below limit of detection): BLD
- Activity [6]: Dose-dependent effect
- Activity [7]: BLD
- Activity [8]: Active

Compound: Cc1cc(=O)n(-c2ccccc2)n1C(C)(C)C
- Activity ([1]; BLD = below limit of detection): BLD
- Activity [2]: < 0.1 nmol
- Activity [3]: Non-toxic
- Activity [4]: Active
- Activity ([5]; BLD = below limit of detection): BLD
- Activity [6]: Dose-dependent effect
- Activity [7]: BLD
- Activity [8]: Active

Compound: Cc1cc(=O)n(-c2ccccc2)n1C [ANTIPYRINE]
- Activity [9]: 40 nmol
- Activity [1]: 2%
- Activity [2]: 27 nmol
- Activity [3]: Toxic
- Activity [10]: 2%
- dose excreted at 24 h [11]: 2%
- Stability [12]: Unstable
- Activity [4]: Active
- Activity [13]: 40 nmol
- Activity [5]: 2%
- Activity [14]: Active

Compound: Cc1cc(=O)n(-c2ccccc2)n1CC(F)(F)F
- Activity ([1]; BLD = below limit of detection): BLD
- Activity [2]: < 0.1 nmol
- Activity [3]: Non-toxic
- Activity [4]: Active
- Activity ([5]; BLD = below limit of detection): BLD
- Activity [6]: Dose-dependent effect
- Activity [7]: BLD
- Activity [8]: Active

Compound: Cc1cccc(Nc2ccccc2C(=O)O)c1C
- Activity [14]: Active

Compound: COc1ccc2c(c1)c(CC(=O)O)c(C)n2C(=O)c1ccc(Cl)cc1
- Activity [15]: Active
